Screens as filed in PubChem BioAssay.
An excerpt weighted towards active compounds, which were near 4% of everything screened.
TAAR1 antag: human TAAR1 antagonism | Q96RJ0 | CHO RD-HGA16 TAAR1, Fluo-8 calcium fluorescence, antagonist | inhibition, % at 3 µM | 1.5% of 360,000 active;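 active = inhibition above a per-plate cutoff, the mean inhibition of test compounds on that plate plus 3 SD, cut at about 49% in these data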
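Test system: CHO RD-HGA16 cells bearing hTAAR1 | Reagent: β-PEA, EC80 | Compound dosing: 3 µM, single point | Schedule: Dye loading 75 min at 37 °C, then 30 min room temperature | Signal: Calcium fluorescence with Fluo-8 | Evaluation: Percent inhibition of PEA-evoked calcium signal, max/basal emission ratio | Control set: DMSO-only wells and EC80 β-PEA-stimulated wells | Repeats: Singlicate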
CHO parental Ca: counter-screen: ATP calcium response change in parental CHO cells | parental CHO-K1, ATP-induced calcium, Fluo-8 fluorescence | inhibition, % at 5.6 µM | 0.63% of 330,000 active | AID 463079;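 active = inhibition above that plate's mean sample inhibition plus 3 SD, cut at about 26% in these data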
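material = parental CHO cells | also added = ATP as calcium-mobilizing challenge | dosing = single point at 5.6 µM | detection = intracellular calcium via Fluo-8 no-wash fluorescent dye | read-out = % inhibition | benchmarks = low control ATP plus DMSO, high control DMSO only | repeats = one well per compound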
OX1R antag-1: blocks the human orexin 1 receptor. 1.8% of 330,000 active. OX1R-expressing cells, FRET antagonist read-out. O43613. inhibition, % at 6.6 µM; in the data active = inhibition mostly above about 38%, no sharp cut-off; inactive = mostly below about 40%
NTR1 ag: NTR1 (human) agonism; P30989; 0.17% of 330,000 active; activation, % at 20 µM; NTR1-U2OS beta-arrestin-GFP spot imaging, agonist mode;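 active = activation at or above 40% of the spot to cytoplasm intensity ratio, with at least 20 cells analyzed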
Target sequence (P30989 whole entry, looked up): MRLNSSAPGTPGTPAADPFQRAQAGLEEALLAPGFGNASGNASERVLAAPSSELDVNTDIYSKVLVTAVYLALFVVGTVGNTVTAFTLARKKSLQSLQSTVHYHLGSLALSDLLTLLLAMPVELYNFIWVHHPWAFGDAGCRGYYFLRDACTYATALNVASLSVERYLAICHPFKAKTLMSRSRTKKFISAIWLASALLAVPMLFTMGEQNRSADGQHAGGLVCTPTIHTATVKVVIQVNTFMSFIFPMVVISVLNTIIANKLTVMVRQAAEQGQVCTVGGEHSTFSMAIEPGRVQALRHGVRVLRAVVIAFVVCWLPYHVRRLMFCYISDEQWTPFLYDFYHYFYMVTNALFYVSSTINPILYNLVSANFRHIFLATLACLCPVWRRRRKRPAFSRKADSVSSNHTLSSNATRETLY
TAAR1 agonist: agonists of human TAAR1. AID 624467. CHO RD-HGA16 TAAR1, Fluo-8 calcium fluorescence; vehicle wells 0%, saturating PEA agonist 100%. activation, % at 3 µM. Q96RJ0. 0.99% of 360,000 active;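 active = activation above the mean activation of all test compounds in the run plus 3 SD, cut at about 38% in these data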
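Repeats: no replicates (n 1) | Material: CHO-derived RD-HGA16 cells with stable Gα16 and human TAAR1 | Technique: Kinetic Fluo-8 calcium fluorescence | Schedule: 17-24 h seeding, 75 min 37 °C dye, 30 min RT | Evaluation: % activation from peak over basal fluorescence ratio, DMSO-to-PEA scaled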
OX1R antag-2: blocks the human orexin 1 receptor; O43613; 0.43% of 330,000 active; CHO/OX1R cells, Fluo-8 calcium fluorescence, orexin A; AID 434989; inhibition, % at 5 µM;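 active = inhibition above its plate's threshold, mean inhibition of all tested compounds on the plate plus 3 SD, cut at about 37% in these data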
Numbers stand for hits; i = inactive; nt = no result shown.

SMILES	TAAR1 antag	CHO parental Ca	OX1R antag-1	NTR1 ag	TAAR1 agonist	OX1R antag-2
O=C(COC(=O)c1ccc(-c2ccccc2)cc1)Nc1ccccc1-c1ccccc1	i	i	i	nt	i	i
CC(=O)Nc1cccc(NC(=O)Cc2nc(-c3ccccc3)sc2-c2ccc(C)cc2)c1	i	i	68	i	i	i
COn1c2c(c3c4no[n+]([O-])c4ccc31)CCCC2	i	i	i	i	i	i
O=[N+]([O-])c1ccc(C=NN2CCNC2=S)o1	i	nt	nt	nt	i	nt
O=C(C(=O)N1CCN(C(=O)C2CCC2)CC1)c1cccc(C(F)(F)F)c1	i	nt	nt	nt	i	nt
Cc1cc(C)cc(N(CC(=O)NCc2ccc(F)cc2)C(=O)c2snc(C(N)=O)c2N)c1	i	i	i	i	41	i
CCC(CNc1cc(OC)cc2cccnc12)NC1CCCCC1 (stereo not drawn)	i	i	57.6	nt	i	i
CC1(C)NC(=O)N(CCCC(=O)Nc2ccc(C(F)(F)F)cc2)C1=O	i	i	i	i	i	i
Cc1ccc(/C=C2\CCC3=C2OC(N)=C(C#N)C3c2ccc(C)cc2)cc1 (stereo not drawn)	nt	40.7	i	i	nt	48.0
COc1cc(OC)cc(C(=O)Nc2nc(CC(=O)NCc3ccc(F)cc3)cs2)c1	50	i	i	i	i	i
Cc1ccc(S(=O)(=O)/N=C2/C=C(Sc3ncn[nH]3)C(=O)c3ccccc32)cc1	nt	i	59	nt	nt	i
CCN1/C(=C/C(C)=C/c2sc3ccccc3[n+]2CC)Sc2ccccc21	i	87.1	63.3	i	i	94.7
O=C(COc1ccccc1[N+](=O)[O-])Nc1cccc(S(=O)(=O)NC2=NCCCCC2)c1	i	i	i	i	i	i
CCC/C(C)=N/NC(=O)c1ccccc1O	i	i	i	i	i	i
O=C1c2cc(Cl)ccc2OC2(CCNCC2)C12CC(c1ccc(Cl)cc1)=NO2 (stereo not drawn)	nt	i	i	i	nt	i
O=C(Nc1nc2ccc(S(=O)(=O)N3CCCC3)cc2s1)C1CCCCC1	i	i	i	i	43	i
CC1=C/C(=N\OS(=O)(=O)c2ccccc2)C(C)=CC1=O	nt	82.0	102.3	i	nt	93.0
CCn1c(O)c(N=NC(=O)c2cccs2)c2ccccc21	i	i	76	i	i	i
Cc1ccc(C2C(C#N)=C(N)Oc3cc(N)ccc32)cc1 (stereo not drawn)	i	i	i	i	i	i
CCOc1cccc(C=NNc2nc(=O)cc(C(=O)OC)s2)c1O	i	nt	nt	nt	i	nt
CC(=O)c1cccc(NC(=O)Nc2nc(C)cc(C)n2)c1	i	i	58.7	i	i	i
COC(=O)C1=C(C)N(C)C(=NCc2cccc(C(F)(F)F)c2)NC1c1cccc(F)c1 (stereo not drawn)	i	nt	nt	nt	i	nt
N#Cc1nccnc1S(=O)(=O)c1cccs1	i	44	109	i	i	i
NC(=O)c1ncn([C@@H]2O[C@H](C(=O)N3CCN(Cc4ccccn4)CC3)[C@@H](O)[C@H]2O)n1	i	nt	nt	nt	i	nt
CC(O)C(NS(=O)(=O)c1ccc(Cl)cc1)C(=O)OCC(=O)c1c[nH]c2ccccc12 (stereo not drawn)	58.0	i	i	i	i	i
SMILES	TAAR1 antag	CHO parental Ca	OX1R antag-1	NTR1 ag	TAAR1 agonist	OX1R antag-2
O=[N+]([O-])c1ccc(C[n+]2ccccc2)cc1	i	i	i	i	i	i
O=C(O)CCCC(=O)N1CCN(c2nc(-c3ccccc3Cl)c3cc(Br)ccc3n2)CC1	i	i	i	i	i	i
COc1ccc(C2Oc3ccccc3C3=C2C(c2cccs2)n2ncnc2N3)cc1 (stereo not drawn)	i	i	i	i	i	i
CC(=O)c1c(C)[nH]c(C(=O)Nc2cccc(C(F)(F)F)c2)c1C	i	37	70	i	i	45
Cc1cc(SCC(=O)N(C)C2CCCCC2)nc2ccccc12	i	i	36	i	i	i
Cc1ccc(NC(=O)C2CCN(c3ncnc4sc(C)c(C)c34)CC2)cc1S(=O)(=O)N(C)C	i	i	i	i	i	i
O=[N+]([O-])c1ccc(N2CCCC2)nc1	i	i	42	i	i	i
COc1ccc(NS(=O)(=O)c2ccc(C(=O)N3CCN(c4ccc(F)cc4)CC3)cc2)cc1	i	27	i	i	i	i
CCN(CCNC(=O)C1CCN(Cc2nc(-c3cccc(Cl)c3)oc2C)CC1)c1ccccc1	i	i	i	i	39	i
O=C(c1ccc(COc2ccccc2)o1)N1CCN(S(=O)(=O)c2ccccc2Cl)CC1	51	i	i	i	i	i
CCCN(C(=O)C1CCCN(c2ncnc3c2nc2n3CCCCC2)C1)c1ccccc1C (stereo not drawn)	i	nt	nt	nt	i	nt
COC(=O)Cn1c(O)c(N=NC(=O)CNC(=O)c2ccncc2)c2ccccc21	i	i	70	i	i	i
CCCCOCCCNC(=O)C[C@H]1C[C@@]2(C(=O)OC)C(=C[C@H](COCc3ccccc3)O[C@@H]2C)N(CCC2=CCCCC2)C1=O	i	nt	nt	nt	i	nt
CCOc1cccc(NC(=O)/C(C#N)=C\c2cn(CC(=O)O)c3ccccc23)c1	i	i	55	i	i	i
CC(C)(CC(=O)N1CCN(c2ccc(Cl)cc2)CC1)CC1=NS(=O)(=O)c2ccccc2N1	63.6	74.9	i	i	i	i
COc1ccc(NC(=O)c2ccc3ccccc3c2)cc1	i	42	i	i	i	i
CC(C)(C)NC(=O)CN(CCN1CCOCC1)C(=O)CNS(=O)(=O)c1ccccc1	i	i	i	i	i	i
CC(=O)N1CCC(N(CCCOC(C)C)S(=O)(=O)c2ccc([N+](=O)[O-])cc2)CC1	i	i	45.7	i	i	i
CC(=O)Nc1cc(-c2ccc(CO)cc2)cn2c(-c3ccc(F)c(Cl)c3)cnc12	54	nt	nt	nt	i	nt
N#C/C(=N\Nc1ccc(S(=O)(=O)N2CCCCCC2)cc1)C(N)=S	i	i	49.2	i	i	i
COc1ccc(CCC(C)NCc2ccc(Cl)c(Cl)c2)cc1 (stereo not drawn)	i	i	i	i	i	i
COc1cc2nc(SCc3ccc(Cl)cc3Cl)n(Cc3cccs3)c(=N)c2cc1OC	i	i	i	i	i	i
O=S(=O)(c1ccccc1)N1CCCc2nc(-c3ccc(F)cc3)ccc21	i	nt	nt	nt	i	nt
COc1ccc(N2C(=O)c3n[nH]c(C(C)C)c3C2c2ccc(F)cc2)cc1 (stereo not drawn)	i	nt	nt	nt	i	nt
C=CCNC(=S)N/N=C(\C)c1ccccn1	i	29	i	i	i	i
SMILES	TAAR1 antag	CHO parental Ca	OX1R antag-1	NTR1 ag	TAAR1 agonist	OX1R antag-2
CCn1c(=O)c2cc(C(=O)Nc3ccc(OC)cc3OC)sc2c2ccccc21	i	i	i	i	i	i
COc1ccc(NC(=O)Nc2cc(C)cc(C)c2)cn1	i	i	i	i	i	i
CN(C)CCCN(C(=O)COc1ccc(Cl)cc1)c1nc2ccc(F)cc2s1	i	i	i	i	41	i
C=CC[C@]12C[C@@]3(O[C@H](c4ccccn4)N=C3C[C@H](c3ccc(OC)cc3)[C@H]1C)N(C1CCN(Cc3ccccc3)CC1)C2=O	i	nt	nt	nt	i	nt
COc1ccccc1CNC(=O)c1csc(Cc2ccc(Cl)cc2)n1	50	i	i	i	i	i
COc1ccc(NC(=O)C2CC(c3c(F)cccc3Cl)=NO2)cc1 (stereo not drawn)	i	i	i	i	i	i
Cc1csc(C(=O)NCC(=O)NNC(=O)c2cccc(Cl)c2)c1	i	i	i	i	i	i
CN(c1ccccc1C(=O)NCc1ccccc1Cl)S(=O)(=O)c1ccccc1	i	i	i	i	i	i
